Measured values: publication PMC5694347 (Clinical cancer research : an official journal of the …, 2015)
Marks after values point to notes of the source that are not given here.

Tests used:
[1] = tested on: patients with relapsed and/or refractory lymphoma or MM; experiment: Phase I dose escalation: MTD and DLT determination; assay type: in vivo
[2] = Plasma pharmacokinetics, cycle 1; conditions: human, in vivo
NQO1 = experiment: Whole blood reverse-transcriptase-PCR of NRF-2-regulated genes; assay type: in vivo, human; conditions: approximate
Outline: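 Whole blood was collected in PAXgene tubes at screening, at baseline and during cycle 1. Schedule A: day 1 at 4 and 8 h, day 2 pre-dose, day 5. Schedule B: days 1 and 11 at 4, 8 and 23 h, pre-dose days 4 and 11, day 15. Eight genes were assayed by RT-PCR, with ΔCt against four housekeeping genes (18S, B2M, RPLP0, UBC). Percent change = (2^−(post ΔCt − baseline ΔCt) − 1) × 100. Undetermined Ct was set to 40.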

NRF-2 = experiment: Skin punch biopsy immunohistochemistry, NRF-2; assay type: in vivo, human; conditions: 19 patients, schedule A 25–147 mg/m^2, after second dose of cycle 1
Outline: (§1)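 IV infusion over 1 h. 2 mm skin punch biopsies were taken at screening and 3–6 h after the cycle 1 dose on day 2 (schedule A) or day 4 (schedule B). On 5 µm sections, CC1 antigen retrieval ran 20 min. Primary antibody was applied 1 h at room temperature, then alkaline phosphatase secondary 32 min, developed with NBT/BCIP. Slides were counterstained and imaged at 20x. Signal was percent stained area of the basal epithelial region.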

CDT-1 = experiment: Skin punch biopsy immunohistochemistry, CDT-1; assay type: in vivo, human; conditions: 3–6 hours after second dose of cycle 1
Outline: as §1

## NS(=O)(=O)OC[C@@H]1C[C@@H](n2ccc3c(N[C@H]4CCc5ccccc54)ncnc32)C[C@@H]1O [pevonedistat]
[1]; in vivo
  DLTs at 261 mg/m^2: no DLTs were observed
[1]; schedule A: IV days 1, 2, 8, 9 of 21-day cycles
  Maximum tolerated dose (MTD): 110 mg/m^2
[2]
  Dose proportionality of mean Cmax and AUC0–24hr: approximate dose-proportional increases
[2]; 110 mg/m2
  Cmax: 1683 (28) ng/mL
  Tmax: 1.08 h
[2]; 110 mg/m2, Cmax
  Cmax: 1500 ng/mL
[2]; 110 mg/m2, Tmax
  Tmax: 1.02 h
[2]; 196 mg/m2
  AUC0-τ: 12,367 (13) ^c nghr/mL
  Cmax: 3751 (53) ng/mL
  Mean plasma elimination half-life: 8.5 h
  Tmax: 1.02 (0.9– 1.1) hr
  clearance: 472 mL/min
[2]; 196 mg/m2, Cmax
  Cmax: 4560 ng/mL
[2]; 196 mg/m2, Mean plasma elimination half-life
  half-life: ~8.5 h
[2]; 196 mg/m2, Plasma elimination half-life, range
  half-life: 7.7 to 9.1 h
[2]; 196 mg/m2, Tmax
  Tmax: 1.1 h
[2]; 196 mg/m2, t½ (terminal disposition half-life)
  half-life: 8.5 h
NQO1; doses of 25–83 mg/m^2, cycle 1 day 1
  NQO1 expression in whole blood, maximal change from baseline: 250% to 400%
NQO1; doses of 110–261 mg/m^2, cycle 1 day 1
  NQO1 expression in whole blood, maximal change from baseline: 700% to 800%
NRF-2
  NRF-2 expression in skin, median increase vs baseline: 39.4 fold
  NRF-2 expression in skin, range of increase vs baseline: 0–1483 fold
CDT-1
  CDT-1 expression level in skin biopsies vs baseline: increases
